# Measurements from ChEMBL document CHEMBL1122815, “Synthesis and hypoglycemic activity of N-alkylated hydrazonopropionic acids” (J Med Chem, 1985).
# Test system: Cavia porcellus
# Assay: Hypoglycemic activity at a dose of 20 mg/kg administered intraperitoneally
# Assay type: functional
# Conditions: dose 50 mg/kg; route intraperitoneal; in the assay text read “50 mg/kg” for “20 mg/kg”
# Outline: (§1)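 Guinea pigs fasted from about 20 h before and throughout the study, with free access to water; six animals per dose group. Compound was given ip as a neutral solution, and a parallel control group received physiological NaCl ip. Ear-vein blood (10 μL) was taken before dosing and then hourly to 6 h. Glucose was measured by hexokinase on the hemolysate. The effect was calculated as the % difference of the lowest glucose relative to the initial value. U-test, p ≤ 0.05.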
row,SMILES,Decrease in blood glucose
1,CCCCCCCCCN/N=C(\C)C(=O)O,25%

# Test system: Cavia porcellus
# Assay: Hypoglycemic activity was given as differences between the mean changes in blood glucose concentration in control group and the treated group after a dose of 50 mg/kg, ip
# Assay type: functional
# Conditions: route intraperitoneal
# Outline: as §1
row,SMILES,Decrease in blood glucose
1,C/C(=N\NC/C=C/c1cccc(Cl)c1)C(=O)O,6%
2,C/C(=N\NCC(C)Cc1ccccc1)C(=O)O (centres undefined),22%
3,C/C(=N\NCCCc1ccccc1)C(=O)[O-].[Na+],23%
4,C/C(=N\NCCc1ccccc1)C(N)=O,15%
5,C/C(=N\NCCc1ccccc1C)C(=O)O,14%
6,C/C(=N\NCCc1cccc(C(F)(F)F)c1)C(=O)O,13%
7,C/C(=N\NC(C)Cc1ccccc1)C(=O)[O-].[Na+] (centres undefined),14%
8,C/C(=N\NCC(C)c1ccccc1)C(=O)[O-].[Na+] (centres undefined),15%

# Test system: Cavia porcellus
# Assay: Hypoglycemic activity was given as differences between the mean changes in blood glucose concentration in control group and the treated group after a dose of 25 mg/kg, ip
# Assay type: functional
# Conditions: route intraperitoneal
# Outline: as §1
row,SMILES,Decrease in blood glucose
1,C/C(=N\NCCc1ccccc1)C(=O)O,40%
2,C/C(=N\NC/C=C/c1ccc(Cl)cc1)C(=O)O,9%
3,C/C(=N\NCCCC1CCCC1)C(=O)O,68%
4,C/C(=N\NC/C=C/c1cccc(Cl)c1)C(=O)O,14%
5,C/C(=N\NCCc1ccc(F)cc1)C(=O)O,21%
6,CCC/C=C/CN/N=C(\C)C(=O)O,43%
7,C/C(=N\NC/C=C/c1ccccc1)C(=O)[O-].[Na+],15%
8,C/C(=N\NCCOc1ccccc1)C(=O)O,22%
9,CC/C=C/CCN/N=C(\C)C(=O)O,82%
10,C/C(=N\NCCCCc1ccccc1)C(=O)[O-].[Na+],34%
11,CCCCCCCCN/N=C(\C)C(=O)O,69%
12,C/C(=N\NC/C=C/c1cccc(C)c1)C(=O)O,22%
13,C/C(=N\NCc1ccccc1)C(=O)O,7%
14,CCCN/N=C(\C)C(=O)O,24%
15,CCCCCCCN/N=C(\C)C(=O)O,70%
16,COc1ccc(CCN/N=C(\C)C(=O)O)cc1,7%
17,C/C(=N\NCCc1ccc(Cl)cc1)C(=O)O,11%

row,SMILES,Decrease in blood glucose
1,C/C(=N\NCCc1ccc(C)cc1)C(=O)O,8%
2,CCC(C)CCCN/N=C(\C)C(=O)O (centres undefined),41%
3,C/C(=N\NCC/C=C/c1ccccc1)C(=O)O,15%
4,CCCCN/N=C(\C)C(=O)O,41%
5,CCCOCCCCN/N=C(\C)C(=O)O,22%
6,C/C(=C\CN/N=C(\C)C(=O)O)c1ccccc1,20%
7,C=CCCCCN/N=C(\C)C(=O)[O-].[Na+],60%
8,COCCCCCCN/N=C(\C)C(=O)O,22%
9,CCCCCCN/N=C(\C)C(=O)O,72%
10,CCCCCN/N=C(\C)C(=O)[O-].[Na+],45%
11,C/C(=N\NCCCC1CCCCC1)C(=O)[O-].[Na+],13%
12,CCOC(=O)/C(C)=N/NCCc1ccccc1,14%
13,CCCCCC(C)N/N=C(\C)C(=O)O (centres undefined),45%
14,C/C(=N\NCCC1CCCCC1)C(=O)O,48%
15,C/C(=N\NCCc1cccc(C)c1)C(=O)[O-].[Na+],24%
16,N=C(N)NC(=N)NCCc1ccccc1 [PHENFORMIN],70%

# Test system: not listed separately
# Assay: Lethal dose on oral administration to rats was determined
# Assay type: toxicity, organism-based
# Conditions: rat, in vivo
row,SMILES,LD50
1,C/C(=N\NCCC1CCCCC1)C(=O)O,520 mg/kg
2,C/C(=C/c1ccccc1)CN/N=C(\C)C(=O)O,680 mg/kg
